Here are results for eight compounds from ChEMBL document CHEMBL4229391, “Divergent synthesis of thapsigargin analogs” (Bioorg Med Chem Lett, 2018).

pIC50: −log10 of the molar value.

Common to all, as to assay type: cell-based
The subject of experiment [1] is HeLa. The experiment can be described thus: Inhibition of SERCA in human HeLa cells assessed as increase in cytosolic calcium level at 9.77 x 10^-9M measured over 300 secs by Fluo-4 NW dye based FLIPR analysis relative to control. Summed up:
(§1)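 HeLa cells seeded at 25,000/well in MEM + 10% FBS and kept overnight at 37°C, 5% CO2. They were loaded with FLUO-4 NW (30 min 37°C, then 30 min RT) in HBSS/20 mM HEPES. Compounds were added from DMSO in a 10-point titration (in-assay 10 uM–38 pM). Fluorescence (ex 470-495, em 515-575 nm) was read 300 s. Signal maxima were normalized to thapsigargin (100%) and buffer/0.2% DMSO controls. Three independent runs in duplicate.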

For experiment [2], the system named is HeLa. The experiment can be described thus: Inhibition of SERCA in human HeLa cells assessed as increase in cytosolic calcium level at 2.50 x 10^-6M measured over 300 secs by Fluo-4 NW dye based FLIPR analysis relative to control. Summed up:
(§2)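 HeLa cells were seeded at 25,000/well in MEM + 10% FBS and grown overnight at 37°C, 5% CO2. They were loaded with Fluo-4 NW (30 min at 37°C, then 30 min at RT). Compound was added in HBSS/20 mM HEPES, one point of a 10-point in-assay range (10 uM – 38 pM). Fluorescence (ex 470-495, em 515-575 nm) was read for 300 s. Peak signal was normalized to thapsigargin (=100%) and buffer (0.2% DMSO) controls.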

The test system of experiment [3] is HeLa. Put plainly: Inhibition of SERCA in human HeLa cells assessed as increase in cytosolic calcium level at 6.10 x 10^-10M measured over 300 secs by Fluo-4 NW dye based FLIPR analysis relative to control. Summed up:
as §1

For experiment [4], the system named is HeLa. The experiment can be described thus: Inhibition of SERCA in human HeLa cells assessed as increase in cytosolic calcium level at 3.91 x 10^-8M measured over 300 secs by Fluo-4 NW dye based FLIPR analysis relative to control. The gist of the method:
as §2

The test system of experiment [5] is HeLa. The experiment can be described thus: Inhibition of SERCA in human HeLa cells assessed as increase in cytosolic calcium level at 1.53 x 10^-10M measured over 300 secs by Fluo-4 NW dye based FLIPR analysis relative to control. Summed up:
as §1

The subject of experiment [6] is HeLa. Put plainly: Inhibition of SERCA in human HeLa cells assessed as increase in cytosolic calcium level at 6.25 x 10^-7M measured over 300 secs by Fluo-4 NW dye based FLIPR analysis relative to control. Summed up: as §2
Experiment [7] deals with HeLa. Put plainly: Inhibition of SERCA in human HeLa cells assessed as increase in cytosolic calcium level at 1.00 x 10^-5M measured over 300 secs by Fluo-4 NW dye based FLIPR analysis relative to control. Summed up:
as §2

Experiment [8] deals with HeLa. Put plainly: Inhibition of SERCA in human HeLa cells assessed as increase in cytosolic calcium level at 1.56 x 10^-7M measured over 300 secs by Fluo-4 NW dye based FLIPR analysis relative to control. Summed up: as §2
Experiment [9] can be described thus: Inhibition of SERCA in human HeLa cells assessed as increase in cytosolic calcium level measured over 300 secs by Fluo-4 NW dye based FLIPR analysis. Summed up:
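Fluo-4 NW-loaded HeLa cells (25,000/well, overnight culture in MEM/10% FBS) received 10-point titrations (10 uM – 38 pM in-assay) in HBSS/20 mM HEPES. Fluorescence was recorded for 300 s. Peak signals, normalized to thapsigargin and 0.2% DMSO buffer controls, were fitted to a log agonist-response model. The midpoint concentration is reported as IC50. Values are mean ± SD of three independent determinations, each run in duplicate.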

Experiment [10] concerns HeLa. The experiment can be described thus: Inhibition of SERCA in human HeLa cells assessed as increase in cytosolic calcium level at 2.44 x 10^-9M measured over 300 secs by Fluo-4 NW dye based FLIPR analysis relative to control. The gist of the method:
as §1

In experiment [11] the test system is HeLa. The experiment can be described thus: Inhibition of SERCA in human HeLa cells assessed as increase in cytosolic calcium level at 3.81 x 10^-11M measured over 300 secs by Fluo-4 NW dye based FLIPR analysis relative to control. The gist of the method:
as §2

`C/C=C(/C)C(=O)O[C@H]1C(C)=C2[C@H]([C@@H]1OC(=O)CCCCCCC)[C@@](C)(OC(C)=O)C[C@H](OC(=O)[C@@H](C)CC)[C@@]1(O)[C@H]2OC(=O)[C@@]1(C)O`: the inhibition in the experiment with HeLa [1] is -1.3 to 3.8%; in the experiment with HeLa [2], 91.1 to 109%; in the experiment on HeLa [3], -3.2 to 2.2%; in the experiment on HeLa [4], 2.9 to 27.6%; in the experiment with HeLa [5], -4.2 to 2.5%; in the experiment with HeLa [6], 88.4 to 101%. Moreover, the inhibition in the experiment on HeLa [7] was 89.4 to 110%; in the experiment on HeLa [8], 6.2 to 40.9%; in the experiment with HeLa [10], -1.6 to 2.8%; in the experiment on HeLa [11], -2.2 to 2.4%. Further, the pIC50 in experiment [9] was 6.53 to 6.66.
On to `CCCCCCCC(=O)O[C@H]1[C@H]2C(=C(C)[C@@H]1OC(=O)c1sccc1C)[C@@H]1OC(=O)[C@@](C)(O)[C@@]1(O)[C@@H](OC(=O)CCC)C[C@]2(C)OC(C)=O`, for which the inhibition in the experiment with HeLa [1] is -6.6 to 10%; in the experiment on HeLa [2], 86.7 to 101%; with HeLa [3] it was -4.2 to 0.8%; with HeLa [4] it was -6.6 to 60.1%; with HeLa [5] it was -2.6 to 0.5%; in the experiment on HeLa [6] it was 83.7 to 102%. Besides, the inhibition with HeLa [7] is 92 to 101%; with HeLa [8], 57 to 99.4%; with HeLa [10], -7.7 to 1.6%; in the experiment with HeLa [11], -2.2 to 3.1%. Further, in experiment [9], the pIC50 is 6.92 to 7.52.
`C/C=C(/C)C(=O)O[C@H]1C(C)=C2[C@H]([C@@H]1OC(=O)CCCCCCC)[C@@](C)(OC(C)=O)C[C@H](OC(=O)CCC)[C@@]1(O)[C@H]2OC(=O)[C@@]1(C)O` [THAPSIGARGIN]: the inhibition was -2.7 to 10.5% in the experiment on HeLa [1]; 92.9 to 105% in the experiment with HeLa [2]; -5 to 0.6% with HeLa [3]; 37.6 to 75.1% in the experiment on HeLa [4]; -1.7 to 0.1% in the experiment on HeLa [5]; 90.4 to 109% in the experiment with HeLa [6]. The inhibition was 89 to 107% in the experiment with HeLa [7], 67.6 to 103% with HeLa [8], -4.1 to 1.4% in the experiment with HeLa [10] and -2.3 to 2.9% with HeLa [11]. Besides, the pIC50 in experiment [9] was 7.29 to 7.55.
For `C/C=C(/C)C(=O)O[C@@H]1C[C@H]2C(=C1C)[C@@H]1OC(=O)[C@@](C)(O)[C@@]1(O)[C@@H](OC(=O)C=C(C)C)C[C@]2(C)OC(C)=O`, the inhibition in the experiment on HeLa [1] is -4.7 to 4.6%; in the experiment on HeLa [2], 87.1 to 102%; in the experiment on HeLa [3], -3 to 3.3%; in the experiment on HeLa [4], -1.7 to 10.7%; in the experiment on HeLa [5], -3.3 to 2.6%; with HeLa [6], 65.5 to 94.1%. In addition, the inhibition with HeLa [7] is 92 to 102%; in the experiment with HeLa [8], 12.1 to 55.6%; in the experiment on HeLa [10] it was -3.4 to 4.1%; in the experiment on HeLa [11], -2 to 1.7%. The pIC50 in [9] is 6.57 to 6.69.
With `CCCCCCCC(=O)O[C@H]1[C@H]2C(=C(C)[C@@H]1OC(=O)[C@H](C)CC)[C@@H]1OC(=O)[C@@](C)(O)[C@@]1(O)[C@@H](OC(=O)CCC)C[C@]2(C)OC(C)=O`, the inhibition was 1 to 7.1% in the experiment with HeLa [1]; 88.1 to 106% in the experiment on HeLa [2]; -0.7 to 1.9% in the experiment with HeLa [3]; 8.1 to 45.8% in the experiment on HeLa [4]; -4.3 to 1.5% in the experiment with HeLa [5]; 91.7 to 104% with HeLa [6]. In addition, the inhibition is 87.4 to 108% in the experiment on HeLa [7], 71.9 to 87.8% in the experiment with HeLa [8], -1.6 to 3.6% with HeLa [10] and -0.7 to 2.6% with HeLa [11]. The pIC50 in experiment [9] is 6.98 to 7.24.
Take `CCCCCCCC(=O)O[C@H]1[C@H]2C(=C(C)[C@@H]1OC(=O)CC(C)C)[C@@H]1OC(=O)[C@@](C)(O)[C@@]1(O)[C@@H](OC(=O)CCC)C[C@]2(C)OC(C)=O`: the inhibition with HeLa [2] is 72.4 to 91.7%; in the experiment on HeLa [6], 40.2 to 84.1%; in the experiment on HeLa [7] it was 89.7 to 96.6%; in the experiment with HeLa [11], -8 to 21.4%. Moreover, the pIC50 in experiment [9] was 6.24 to 6.51.
On to `C/C=C(/C)C(=O)O[C@H]1C(C)=C2[C@H]([C@@H]1OC(=O)CCCCC)[C@@](C)(OC(C)=O)C[C@H](OC(=O)CCC)[C@@]1(O)[C@H]2OC(=O)[C@@]1(C)O`, for which the inhibition is -2.2 to 7.9% in the experiment on HeLa [1]; 91.1 to 105% in the experiment on HeLa [2]; -4.6 to 4.1% in the experiment with HeLa [3]; 5.8 to 30.7% with HeLa [4]; -2.1 to 3.5% in the experiment with HeLa [5]; 90.8 to 104% with HeLa [6]. The inhibition is 86.6 to 100% in the experiment on HeLa [7], 64.9 to 94.4% with HeLa [8], -5.9 to 4.6% in the experiment on HeLa [10] and -2.5 to 2% in the experiment on HeLa [11]. For the same compound, the negative logarithm of the IC50 (pIC50) in experiment [9] was 7.05 to 7.14.
`CCCCCCCC(=O)O[C@H]1[C@H]2C(=C(C)[C@@H]1OC(=O)c1cccs1)[C@@H]1OC(=O)[C@@](C)(O)[C@@]1(O)[C@@H](OC(=O)CCC)C[C@]2(C)OC(C)=O`: the inhibition is 79.6 to 105% in the experiment with HeLa [2]; -7.5 to 25.7% in the experiment with HeLa [4]; 68.8 to 103% in the experiment on HeLa [6]; 92.9 to 102% in the experiment on HeLa [7]; 52.4 to 84.4% in the experiment with HeLa [8]; -5.9 to 0.6% in the experiment on HeLa [11]. The pIC50 in experiment [9] was 6.93 to 7.15.
